The results in this text go back to ChEMBL document CHEMBL1141106, “Synthesis, binding affinity at glutamic acid receptors, neuroprotective effects, and molecular modeling investigation of novel dihydroisoxazole amino acids” (J Med Chem, 2005).

Each structure is given as a SMILES string.

In one assay the target is Glutamate NMDA receptor. In words: In vitro binding affinity for NMDA receptor using [3H]-CGP- 39653. The format is protein-complex assay, Rattus norvegicus. The gist of the method:
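Displacement binding to rat cortical membranes. Bound radioactivity was counted by scintillation. IC50 came from nonlinear regression with a Hill-coefficient inhibition equation on percent of total specific binding. Mean ± SEM of at least three independent experiments.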

Assay [1] has as its target Glutamate receptor ionotropic, kainate. In words: In vitro inhibitory concentration against KA receptor using [3H]KA. The format is protein-complex assay, Rattus norvegicus. The gist of the method:
(§1)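 Displacement binding to rat cortical membranes. Radioligands: NMDA site 2 nM [3H]CGP 39653; AMPA site 5 nM [3H]AMPA; KA site 5 nM [3H]KA without CaCl2. Bound radioactivity was counted by scintillation. IC50 came from nonlinear regression with a Hill-coefficient inhibition equation on percent of total specific binding. Mean ± SEM of at least three independent experiments.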

The target in assay [2] is Glutamate receptor ionotropic, AMPA (Rattus norvegicus, UniProt P19490+P19491+P19492+P19493). In words: In vitro inhibitory concentration against AMPA receptor using [3H]AMPA. It counts as protein-complex assay. The gist of the method: as §1
The target of assay [3] is T1, Metabotropic glutamate receptor 4 (Rattus norvegicus, UniProt P31423). Kind of assay: Binding affinity for mGluR4 receptor expressed in CHO cells. It counts as cell-based.
The target in assay [4] is T2, Metabotropic glutamate receptor 2 (Rattus norvegicus, UniProt P31421). In words: Effective concentration against mGluR2 receptor expressed in CHO cells. It counts as cell-based. In a few lines: (§2)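 CHO cell lines stably expressing rat mGluR1a, mGluR2 or mGluR4a. Functional second-messenger read-out: intracellular calcium for mGluR1, cyclic AMP levels for mGluR2 and mGluR4. Values are mean ± SEM of at least three independent experiments.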

The target of assay [5] is T1, Metabotropic glutamate receptor 4. Kind of assay: Effective concentration against mGluR4 receptor expressed in CHO cells. It counts as cell-based. The gist of the method:
as §2

Assay [6] has as its target T3, Metabotropic glutamate receptor 1 (Rattus norvegicus, UniProt P23385). In words: Binding affinity for mGluR1 receptor expressed in CHO cells. The format is cell-based.
The target in assay [7] is Metabotropic glutamate receptor 4 (Rattus norvegicus) (UniProt P31423). Kind of assay: Binding affinity for mGluR4 receptor expressed in CHO cells; weak.
Assay [8] deals with T2, Metabotropic glutamate receptor 2. Kind of assay: Binding affinity for mGluR2 receptor expressed in CHO cells. The format is cell-based.
Assay [9] deals with T3, Metabotropic glutamate receptor 1. In words: Effective concentration against mGluR1 receptor expressed in CHO cells. It counts as cell-based. The gist of the method:
as §2

The target in assay [10] is T2, Metabotropic glutamate receptor 2. In words: Effective concentration against mGluR2 receptor expressed in CHO cells; weak. The format is cell-based. The gist of the method:
as §2

Assay [11] in a line: Inhibition of 10 uM NMDA induced electrophysiological response in rat cortical wedge preparation.

T3 sequence (P23385 whole entry): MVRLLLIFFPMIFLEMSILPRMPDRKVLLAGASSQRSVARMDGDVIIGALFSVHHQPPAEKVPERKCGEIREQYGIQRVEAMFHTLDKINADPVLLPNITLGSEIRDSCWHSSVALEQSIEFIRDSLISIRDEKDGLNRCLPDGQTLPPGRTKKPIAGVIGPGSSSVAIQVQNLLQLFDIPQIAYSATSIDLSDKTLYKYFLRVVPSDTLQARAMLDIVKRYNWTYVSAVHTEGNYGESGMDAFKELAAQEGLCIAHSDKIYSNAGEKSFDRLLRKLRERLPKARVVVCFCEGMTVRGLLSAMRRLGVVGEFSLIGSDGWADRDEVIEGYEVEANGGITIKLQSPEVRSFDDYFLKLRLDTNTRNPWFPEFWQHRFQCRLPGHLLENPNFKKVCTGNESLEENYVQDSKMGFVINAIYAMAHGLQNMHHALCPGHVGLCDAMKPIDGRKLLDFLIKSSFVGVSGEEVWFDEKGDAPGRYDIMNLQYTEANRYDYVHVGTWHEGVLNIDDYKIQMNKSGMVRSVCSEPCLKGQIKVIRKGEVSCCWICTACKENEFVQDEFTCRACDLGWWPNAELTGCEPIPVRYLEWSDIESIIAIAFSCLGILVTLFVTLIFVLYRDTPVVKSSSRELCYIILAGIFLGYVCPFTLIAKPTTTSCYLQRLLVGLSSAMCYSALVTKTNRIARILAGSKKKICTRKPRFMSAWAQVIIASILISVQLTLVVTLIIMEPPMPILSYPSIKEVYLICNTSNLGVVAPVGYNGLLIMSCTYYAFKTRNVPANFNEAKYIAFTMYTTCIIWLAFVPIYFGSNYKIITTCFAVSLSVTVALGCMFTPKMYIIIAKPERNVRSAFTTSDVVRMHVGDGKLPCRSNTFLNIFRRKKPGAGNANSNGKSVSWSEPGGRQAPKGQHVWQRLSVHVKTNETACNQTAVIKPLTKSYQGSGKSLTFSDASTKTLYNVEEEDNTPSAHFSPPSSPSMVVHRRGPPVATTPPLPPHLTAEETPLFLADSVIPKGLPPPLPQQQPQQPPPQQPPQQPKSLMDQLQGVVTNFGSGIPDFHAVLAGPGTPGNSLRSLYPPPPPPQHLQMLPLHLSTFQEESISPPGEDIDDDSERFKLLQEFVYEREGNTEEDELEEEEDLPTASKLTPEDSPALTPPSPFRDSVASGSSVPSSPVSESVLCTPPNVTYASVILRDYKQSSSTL
T1 sequence (P31423 whole entry): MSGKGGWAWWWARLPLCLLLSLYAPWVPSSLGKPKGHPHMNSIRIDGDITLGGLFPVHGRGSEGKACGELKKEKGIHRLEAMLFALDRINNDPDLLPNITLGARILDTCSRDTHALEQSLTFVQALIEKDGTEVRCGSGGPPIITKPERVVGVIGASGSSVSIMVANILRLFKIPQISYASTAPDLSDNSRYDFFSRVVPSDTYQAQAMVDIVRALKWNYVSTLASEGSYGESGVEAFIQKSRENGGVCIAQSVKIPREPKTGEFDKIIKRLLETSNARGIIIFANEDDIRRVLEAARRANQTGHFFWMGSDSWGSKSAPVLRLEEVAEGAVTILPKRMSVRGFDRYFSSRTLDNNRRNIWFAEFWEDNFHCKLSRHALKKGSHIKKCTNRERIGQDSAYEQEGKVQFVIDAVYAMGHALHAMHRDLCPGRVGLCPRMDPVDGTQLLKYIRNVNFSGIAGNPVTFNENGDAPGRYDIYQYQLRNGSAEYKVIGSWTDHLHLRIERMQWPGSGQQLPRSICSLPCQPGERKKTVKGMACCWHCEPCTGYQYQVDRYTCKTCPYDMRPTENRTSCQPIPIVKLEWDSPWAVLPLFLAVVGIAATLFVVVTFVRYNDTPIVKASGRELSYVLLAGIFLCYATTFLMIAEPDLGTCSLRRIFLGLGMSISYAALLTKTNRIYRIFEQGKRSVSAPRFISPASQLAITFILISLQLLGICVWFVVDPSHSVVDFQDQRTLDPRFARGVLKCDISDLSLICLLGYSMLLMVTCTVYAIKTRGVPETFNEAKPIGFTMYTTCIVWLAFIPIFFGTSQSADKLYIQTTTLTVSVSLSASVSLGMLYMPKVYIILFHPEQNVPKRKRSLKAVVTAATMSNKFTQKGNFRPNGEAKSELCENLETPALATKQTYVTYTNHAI
T2 sequence (P31421 whole entry): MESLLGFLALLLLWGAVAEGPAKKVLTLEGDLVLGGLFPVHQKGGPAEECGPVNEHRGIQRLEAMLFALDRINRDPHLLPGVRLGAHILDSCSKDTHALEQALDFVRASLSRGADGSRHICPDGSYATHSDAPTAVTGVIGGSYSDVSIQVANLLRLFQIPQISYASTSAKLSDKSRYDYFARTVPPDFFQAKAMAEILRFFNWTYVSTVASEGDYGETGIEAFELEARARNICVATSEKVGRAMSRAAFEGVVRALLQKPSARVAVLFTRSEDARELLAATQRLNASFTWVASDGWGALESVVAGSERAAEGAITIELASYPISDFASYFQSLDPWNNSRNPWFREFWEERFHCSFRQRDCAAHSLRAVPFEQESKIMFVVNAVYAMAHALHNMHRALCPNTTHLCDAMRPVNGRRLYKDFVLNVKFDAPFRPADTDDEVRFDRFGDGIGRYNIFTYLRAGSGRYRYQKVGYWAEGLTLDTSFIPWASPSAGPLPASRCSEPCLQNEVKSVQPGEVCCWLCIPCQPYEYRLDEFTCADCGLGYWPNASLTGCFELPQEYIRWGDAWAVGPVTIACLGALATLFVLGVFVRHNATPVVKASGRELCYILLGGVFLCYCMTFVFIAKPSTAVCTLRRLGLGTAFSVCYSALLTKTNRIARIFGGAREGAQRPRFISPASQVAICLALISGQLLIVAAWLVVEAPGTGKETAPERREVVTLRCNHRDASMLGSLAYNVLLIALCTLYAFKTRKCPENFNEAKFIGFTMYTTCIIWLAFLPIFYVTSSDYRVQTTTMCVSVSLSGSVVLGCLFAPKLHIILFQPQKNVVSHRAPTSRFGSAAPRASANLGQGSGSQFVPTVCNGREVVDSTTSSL
Sequence of Metabotropic glutamate receptor 4 (Rattus norvegicus) (P31423 whole entry, looked up): as the sequence (P31423 whole entry) above

For the compound `N[C@H](C[C@H]1CC(C(=O)O)=NO1)C(=O)O`, at Glutamate NMDA receptor, the inhibition constant Ki came to 0.1 µM. The concentration for half-maximal inhibition (IC50) in [1] and in assay [2] was over 100 µM in each case.

Take `N[C@]1(C(=O)O)C[C@@H]2C(C(=O)O)=NO[C@@H]2C1`: the inhibitory constant (Ki) in assay [3] was over 1000 µM; in assay [6] it was 33 µM; in assay [7] it was “weak”. The concentration for a half-maximal effect (EC50) is 9.1 µM in assay [4] and over 1000 µM in assay [5].

As for `N[C@@H](C[C@H]1CC(C(=O)O)=NO1)C(=O)O`, the IC50 in assay [1] and in [2] was over 100 µM each time.

`N[C@]1(C(=O)O)C[C@@H]2ON=C(C(=O)O)[C@@H]2C1`: the inhibition constant Ki in assay [8] and in assay [6] was over 1000 µM each time. Further, the 50% effective concentration (EC50) in assay [4] and in assay [9] was over 1000 µM each time.

For `N[C@@H](C[C@@H]1CC(C(=O)O)=NO1)C(=O)O`, the inhibitory constant (Ki) at Glutamate NMDA receptor stood at 1.9 µM. The half-inhibitory concentration (IC50) in [1] and in assay [2] was over 100 µM each time.

Compound `N[C@H](C[C@@H]1CC(C(=O)O)=NO1)C(=O)O` displayed a Ki at Glutamate NMDA receptor of 0.51 µM. In addition, the IC50 in assay [1] and in assay [2] was over 100 µM in each case.

Take `N[C@@]1(C(=O)O)C[C@@H]2C(C(=O)O)=NO[C@@H]2C1`: the Ki was 0.233 µM at Glutamate NMDA receptor, over 1000 µM in assay [3], over 1000 µM in assay [8] and over 1000 µM in assay [6]. Also, the concentration for half-maximal inhibition (IC50) in assay [1] and in assay [2] was over 100 µM throughout. Besides, the EC50 in assay [4], in [5] and in assay [9] was over 1000 µM throughout.

Compound `N[C@@]1(C(=O)O)C[C@@H]2ON=C(C(=O)O)[C@@H]2C1` returned a Ki at Glutamate NMDA receptor of 47 µM. For the same compound, the 50% effective concentration (EC50) entry in assay [10] is reported as “Not Active”.

In the case of `NC1(C(=O)O)CC2ON=C(C(=O)O)C2C1` (racemic; form 1), the inhibition constant (Ki) was 0.37 µM on Glutamate NMDA receptor, over 1000 µM in [3] and 94 µM in assay [6]. Moreover, the results for the 50% inhibitory concentration (IC50) in [1], in [11] and in assay [2] were over 100 µM, 14 µM and over 100 µM, respectively. Also, in assay [5], the EC50 is over 1000 µM.

Regarding `NC(CC1CC(C(=O)O)=NO1)C(=O)O` (racemic; form 1), the inhibition constant Ki at Glutamate NMDA receptor is 0.21 µM; in [3], over 1000 µM; in assay [8], over 1000 µM; in assay [6], over 1000 µM. Further, the values for the half-maximal inhibitory concentration (IC50) in assay [1], in assay [11] and in assay [2] were over 100 µM, 14.2 µM and over 100 µM, respectively. Also, the concentration for a half-maximal effect (EC50) in assay [4], in assay [5] and in [9] was over 1000 µM in each case.

Take `NC1(C(=O)O)CC2ON=C(C(=O)O)C2C1` (racemic; form 2): the inhibition constant (Ki) is over 100 µM on Glutamate NMDA receptor, over 1000 µM in assay [3] (cho) and 27 µM in assay [6]. Also, the concentration for a half-maximal effect (EC50) in assay [4] was 16 µM; in assay [5] (cho), over 1000 µM.

On Glutamate NMDA receptor, `NC(CC1CC(C(=O)O)=NO1)C(=O)O` (racemic; form 2) came in with a Ki of 0.96 µM. The compound further had an IC50 in assay [11] of 30.5 µM.
